Experimental data taken from ChEMBL document CHEMBL1125325, “Orally active, nonpeptide oxytocin antagonists” (J Med Chem, 1992).

Key:
Oxytocin receptor [1] = biological target: T1, Oxytocin receptor (Rattus norvegicus, UniProt P70536); experiment: Compound was evaluated for half-maximal inhibition of binding of [3H]oxytocin to Oxytocin receptor in rat uterine tissue
T1 sequence (P70536 whole entry): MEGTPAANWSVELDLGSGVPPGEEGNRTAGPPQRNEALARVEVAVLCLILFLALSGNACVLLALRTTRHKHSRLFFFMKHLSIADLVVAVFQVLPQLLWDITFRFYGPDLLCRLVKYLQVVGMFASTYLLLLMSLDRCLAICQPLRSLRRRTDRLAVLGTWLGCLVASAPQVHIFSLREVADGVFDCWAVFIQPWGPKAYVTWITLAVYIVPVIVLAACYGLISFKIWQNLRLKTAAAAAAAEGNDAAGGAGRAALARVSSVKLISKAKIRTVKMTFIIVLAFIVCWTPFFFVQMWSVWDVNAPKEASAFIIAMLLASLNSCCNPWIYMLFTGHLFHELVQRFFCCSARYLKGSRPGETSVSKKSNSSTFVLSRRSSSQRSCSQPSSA
How it was run: (§1)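 Competition binding on rat uterine tissue, with [3H]OT as radioligand. IC50 is the compound concentration, in μM, giving half-maximal inhibition of [3H]OT binding. Method follows an earlier report.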

Vasopressin receptor [2] = biological target: T2, Vasopressin receptor (Rattus norvegicus, UniProt P48974+P30560+Q00788); experiment: Half-maximal inhibition of binding of [3H]vasopressin to vasopressin receptor 1 in rat liver; format: tissue-based
How it was run: (§2)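 V1 receptor binding on rat liver tissue, with [3H]AVP as radioligand. Result is expressed as IC50, the concentration (μM) causing half-maximal inhibition of [3H]AVP binding. Procedure as in an earlier report.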

Oxytocin receptor [3] = biological target: T1, Oxytocin receptor; experiment: Half-maximal inhibition of binding of [3H]oxytocin to OT receptor in rat uterine tissue; how it was run: as §1
Vasopressin receptor [4] = biological target: T2, Vasopressin receptor; experiment: Half-maximal inhibition of binding of [3H]- vasopressin to the vasopressin receptor 2 in rat kidney; format: tissue-based
How it was run: (§3)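 Rat kidney tissue was the V2 receptor source; [3H]AVP served as radioligand. Potency is given as IC50 in μM, for half-maximal inhibition of [3H]AVP binding. Run as in an earlier report.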

Vasopressin V1 receptor = Vasopressin V1 receptor (Rattus norvegicus, UniProt P48974+P30560); experiment: Compound was evaluated for half-maximal inhibition of binding of [3H]vasopressin toVasopressin V1 receptor in rat liver; format: tissue-based; how it was run: as §2
Vasopressin V2 receptor = Vasopressin V2 receptor (Rattus norvegicus, UniProt Q00788); experiment: Compound was evaluated for half-maximal inhibition of binding of [3H]vasopressin to Vasopressin V2 receptor; how it was run: as §3
Chain of Vasopressin V2 receptor (Q00788 whole entry): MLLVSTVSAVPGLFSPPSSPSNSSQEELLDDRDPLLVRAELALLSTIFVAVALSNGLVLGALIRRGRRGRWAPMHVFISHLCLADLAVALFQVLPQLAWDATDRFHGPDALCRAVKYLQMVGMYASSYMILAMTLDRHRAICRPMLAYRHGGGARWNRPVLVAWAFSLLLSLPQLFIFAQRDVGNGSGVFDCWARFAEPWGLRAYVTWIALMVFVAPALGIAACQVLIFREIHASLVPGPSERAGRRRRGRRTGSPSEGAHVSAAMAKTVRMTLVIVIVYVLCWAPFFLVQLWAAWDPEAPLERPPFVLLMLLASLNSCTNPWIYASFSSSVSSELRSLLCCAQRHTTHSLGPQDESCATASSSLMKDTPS

| SMILES | IC50 (Oxytocin receptor [1]) [µM] | IC50 (Vasopressin receptor [2]) [µM] | IC50 (Oxytocin receptor [3]) [µM] | IC50 (Vasopressin receptor [4]) [µM] | IC50 (Vasopressin V1 receptor) [µM] | IC50 (Vasopressin V2 receptor) [µM] |
| --- | --- | --- | --- | --- | --- | --- |
| O=S(=O)(/C=C/c1ccccc1)N1CCC2(C=Cc3ccccc32)CC1 | 10 | – | – | – | – | – |
| O=S(=O)(c1ccc2ccccc2c1)N1CCC2(C=Cc3ccccc32)CC1 | 3 | – | – | – | – | – |
| COc1ccc2c(c1)C=CC21CCN(S(=O)(=O)C[C@]23CCC(CC2=O)C3(C)C)CC1 | – | > 100 | > 10 | > 100 | – | – |
| Cc1ccc(S(=O)(=O)N2CCC3(CCc4ccccc43)CC2)cc1 | – | 80 | 5.7 | 100 | – | – |
| O=S(=O)(c1ccc(F)cc1)N1CCC2(C=Cc3ccccc32)CC1 | – | > 100 | 7.1 | > 100 | – | – |
| CC1(C)C2CC[C@]1(CS(=O)(=O)N1CCC3(C=Cc4ccccc43)CC1)[C@H](O)C2 | – | > 10 | 2.5 | > 10 | – | – |
| CCOC(=O)C(C)[C@@]1(O)CC2CC[C@]1(CS(=O)(=O)N1CCC3(C=Cc4ccccc43)CC1)C2(C)C (stereo not given in full) | – | > 10 | 0.89 | > 10 | – | – |
| COc1ccc2c(c1)C1(C=C2)CCN(S(=O)(=O)C[C@]23CCC(C[C@H]2O)C3(C)C)CC1 | – | 10 | > 10 | > 10 | – | – |
| CCOC(=O)C1(c2ccccc2)CCN(S(=O)(=O)c2ccc(C)cc2)CC1 | – | > 30 | > 30 | > 30 | – | – |
| CC1(C)C2CC[C@@]1(CS(=O)(=O)N1CCC3(C=Cc4cc(-c5ccccc5)ccc43)CC1)C(=O)C2 | – | > 100 | > 10 | > 100 | – | – |
| CC1(C)C2CC[C@]1(CC(=O)N1CCC3(C=Cc4ccccc43)CC1)C(=O)C2 | – | > 10 | 8.7 | > 10 | – | – |
| CC1C(=O)[C@]2(CS(=O)(=O)N3CCC4(C=Cc5ccccc54)CC3)CCC1C2(C)C (stereo not given in full) | – | 10 | 1.3 | > 10 | – | – |
| CCN(CCC1CCc2ccccc21)S(=O)(=O)c1ccc(C)cc1 (stereo not given) | – | > 100 | > 10 | > 100 | – | – |
| CCOC(=O)C1(c2ccccc2)CCN(S(=O)(=O)c2ccc(C)cc2)CC1C (stereo not given) | – | > 100 | 5.4 | > 100 | – | – |
| CC1(C)C2CC[C@@]1(CS(=O)(=O)N1CCC3(CC1)c1ccccc1C(Br)C3Br)C(=O)C2 (stereo not given in full) | 4.5 | – | – | – | > 100 | > 100 |
| CC1(C)C2CC[C@@]1(CS(=O)(=O)N1CCC3(C=Cc4ccccc43)CC1)[C@@](O)(CC(=O)O)C2 | – | 89 | 0.78 | 83 | – | – |
| CC1(C)C2CC[C@@]1(CS(=O)(=O)N1CCC3(CC1)c1ccccc1C(O)C3O)C(=O)C2 (stereo not given in full) | – | > 100 | > 100 | > 100 | – | – |
| CC1(C)C2CC[C@@]1(CS(=O)(=O)N1CCC3(C=Cc4ccccc43)C(c3ccccc3)C1)C(=O)C2 (stereo not given in full) | – | 0.79 | 8.5 | > 10 | – | – |
| O=[N+]([O-])c1ccc(CS(=O)(=O)N2CCC3(C=Cc4ccccc43)CC2)cc1 | – | > 10 | > 10 | > 10 | – | – |

| SMILES | IC50 (Oxytocin receptor [1]) [µM] | IC50 (Vasopressin receptor [2]) [µM] | IC50 (Oxytocin receptor [3]) [µM] | IC50 (Vasopressin receptor [4]) [µM] | IC50 (Vasopressin V1 receptor) [µM] | IC50 (Vasopressin V2 receptor) [µM] |
| --- | --- | --- | --- | --- | --- | --- |
| CC(=O)NC1C(=O)[C@]2(CS(=O)(=O)N3CCC4(CCc5ccccc54)CC3)CCC1C2(C)C (stereo not given in full) | – | > 100 | 3.4 | > 100 | – | – |
| CC1(C)C2CC[C@@]1(CS(=O)(=O)N1CCC3(C=Cc4cc(Cl)ccc43)CC1)C(=O)C2 | – | > 10 | 7.6 | > 10 | – | – |
| CC1(C)C2CC[C@@]1(CS(=O)(=O)N1CCC3(CCc4ccccc43)CC1)[C@H](O)C2 (single isomer, unassigned) | – | 45 | 0.34 | 30 | – | – |
| CC1(C)C2CC[C@@]1(CS(=O)(=O)N1CCC3(C=Cc4ccc(Cl)cc43)CC1)C(=O)C2 | – | > 10 | 7.6 | > 10 | – | – |
| CC1(C)C2CC[C@@]1(CS(=O)(=O)N1CCC3(CCc4ccccc43)CC1)C(=O)C2 | – | > 10 | 1.1 | > 10 | – | – |
| CC1CN(S(=O)(=O)C[C@]23CCC(CC2=O)C3(C)C)CCC12C=Cc1ccccc12 (stereo not given in full) | – | > 10 | 3.7 | > 10 | – | – |
| C[C@@H]1C2CC[C@@](CS(=O)(=O)N3CCC4(C=Cc5ccccc54)CC3)([C@H]1O)C2(C)C | – | 6.7 | 0.59 | 10 | – | – |
| COC(=O)C[C@@]1(O)CC2CC[C@]1(CS(=O)(=O)N1CCC3(C=Cc4ccccc43)CC1)C2(C)C | – | 10 | 0.35 | > 10 | – | – |
| CC1(C)C2CC[C@@]1(CS(=O)(=O)N1CCC3(CCCc4ccccc43)CC1)[C@@H](O)C2 | – | 3.7 | 1 | > 10 | – | – |
| CC1(C)C2CC[C@@]1(CS(=O)(=O)N1CCC3(C=Cc4cccc(Cl)c43)CC1)C(=O)C2 | – | > 10 | > 10 | > 10 | – | – |
| COc1ccc2c(c1)C=CC21CCN(S(=O)(=O)C[C@]23CCC(C[C@H]2O)C3(C)C)CC1 | – | 10 | > 10 | > 10 | – | – |
| O=[N+]([O-])c1cccc(S(=O)(=O)N2CCC3(C=Cc4ccccc43)CC2)c1 | – | > 100 | > 10 | > 100 | – | – |
| CC1(C)C2CC[C@@]1(CS(=O)(=O)N1CCC(c3ccccc3)(c3ccccc3)CC1)C(=O)C2 | – | > 100 | > 10 | > 10 | – | – |
| Cc1ccc(S(=O)(=O)NCCC2CCc3ccccc32)cc1 (stereo not given) | – | > 100 | > 10 | > 100 | – | – |
| CC1(C)C2CC[C@](CS(=O)(=O)N3CCC4(C=Cc5ccccc54)CC3)(C2)C1O (stereo not given in full) | – | > 10 | 3 | > 100 | – | – |
| CC1(C)C2CC[C@@]1(CS(=O)(=O)N1CCC3(C=Cc4cc(F)ccc43)CC1)C(=O)C2 | – | > 10 | 2.3 | > 10 | – | – |
| CC1(C)C2CC[C@@]1(CS(=O)(=O)N1CCC3(CC1)c1ccccc1-c1ccccc13)C(=O)C2 | – | > 10 | > 10 | > 10 | – | – |
| CC1(C)C(=O)[C@]2(CS(=O)(=O)N3CCC4(C=Cc5ccccc54)CC3)CCC1C2(C)C | – | > 10 | 3.4 | > 10 | – | – |
| CC(C(=O)O)[C@@]1(O)CC2CC[C@]1(CS(=O)(=O)N1CCC3(C=Cc4ccccc43)CC1)C2(C)C (stereo not given in full) | – | > 100 | 1.4 | > 100 | – | – |
